Experimental data published in ChEMBL document CHEMBL1140384, “Synthesis and structure-activity relationships of suramin-derived P2Y11 receptor antagonists with nanomolar potency” (J Med Chem, 2005).

Columns and labels:
[1] = target: T1, P2Y purinoceptor 11 (Homo sapiens, UniProt Q96G91); assay: Inhibitory concentration against P2Y purinoceptor 11 expressed in 1321N1 astrocytoma cells; n=3; type: cell-based
T1 sequence (Q96G91 whole entry): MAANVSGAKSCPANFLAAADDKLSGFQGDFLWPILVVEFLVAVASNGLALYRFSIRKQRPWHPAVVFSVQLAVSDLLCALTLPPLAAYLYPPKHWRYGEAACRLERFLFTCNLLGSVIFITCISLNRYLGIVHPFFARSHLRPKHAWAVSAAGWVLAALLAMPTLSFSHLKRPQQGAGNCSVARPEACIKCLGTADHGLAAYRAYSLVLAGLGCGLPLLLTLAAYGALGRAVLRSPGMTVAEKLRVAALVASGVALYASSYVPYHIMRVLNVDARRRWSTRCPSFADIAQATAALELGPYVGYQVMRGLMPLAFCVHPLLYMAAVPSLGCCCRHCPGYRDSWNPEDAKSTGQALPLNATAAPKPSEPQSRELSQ
Summary of the method: (§1)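 Human P2Y11 stably expressed in 1321N1 astrocytoma cells (G418 selection), loaded with Oregon Green 488 BAPTA-1/AM (3 µM, 60 min, 25 °C) in Krebs-HEPES. Compound preincubated 30 min at 37 °C before injection of 1 µM ATPγS. Ca2+ fluorescence read at ex 485/em 520 nm for 30 s. IC50 from concentration-inhibition curves; independent experiments each run in triplicate.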

[2] = target: T2, P2Y purinoceptor 11 (Homo sapiens) (UniProt Q96G91); assay: Relative potency was measured against P2Y purinoceptor 11; type: functional
T2 sequence (whole entry): T1 sequence (Q96G91 whole entry)

[3] = target: P2Y purinoceptor 2 (Homo sapiens, UniProt P41231); assay: Percent inhibition of agonist-induced calcium mobilization at P2Y purinoceptor 2 recombinantly expressed in human HEK293 cells at 100 uM dose; type: functional, cell-based; settings: in the assay text read “native in” for “recombinantly expressed in”
Sequence of P2Y purinoceptor 2 (P41231 whole entry): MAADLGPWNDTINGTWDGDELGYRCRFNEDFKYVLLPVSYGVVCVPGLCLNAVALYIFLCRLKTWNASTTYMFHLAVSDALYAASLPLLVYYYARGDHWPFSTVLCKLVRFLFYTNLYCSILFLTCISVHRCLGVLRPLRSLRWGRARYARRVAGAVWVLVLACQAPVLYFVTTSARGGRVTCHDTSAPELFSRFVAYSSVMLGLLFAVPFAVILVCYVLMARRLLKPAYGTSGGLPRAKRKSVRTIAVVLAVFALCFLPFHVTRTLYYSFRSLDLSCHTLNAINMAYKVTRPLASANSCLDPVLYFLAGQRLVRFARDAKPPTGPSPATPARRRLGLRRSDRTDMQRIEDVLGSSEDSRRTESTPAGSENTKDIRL
Summary of the method: (§2)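 Single 100 µM antagonist dose, preincubated 30 min at 37 °C, in a Ca2+ fluorescence assay (Oregon Green 488 BAPTA-1/AM). Agonists: 31.6 nM 2-MeSADP for native P2Y1 and 3.16 µM UTP for native P2Y2, both in HEK293 cells; 1 µM ATPγS for recombinant P2Y11 in 1321N1 cells. Response expressed as % of agonist control; mean ± SEM, n ≥ 3.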

[4] = target: P2Y purinoceptor 1 (Homo sapiens, UniProt P47900); assay: Percent inhibition of agonist-induced calcium mobilization at P2Y purinoceptor 1 recombinantly expressed in human HEK293 cells at 100 uM dose; type: functional, cell-based; settings: in the assay text read “native in” for “recombinantly expressed in”; summary of the method: as §2
Sequence of P2Y purinoceptor 1 (P47900 whole entry): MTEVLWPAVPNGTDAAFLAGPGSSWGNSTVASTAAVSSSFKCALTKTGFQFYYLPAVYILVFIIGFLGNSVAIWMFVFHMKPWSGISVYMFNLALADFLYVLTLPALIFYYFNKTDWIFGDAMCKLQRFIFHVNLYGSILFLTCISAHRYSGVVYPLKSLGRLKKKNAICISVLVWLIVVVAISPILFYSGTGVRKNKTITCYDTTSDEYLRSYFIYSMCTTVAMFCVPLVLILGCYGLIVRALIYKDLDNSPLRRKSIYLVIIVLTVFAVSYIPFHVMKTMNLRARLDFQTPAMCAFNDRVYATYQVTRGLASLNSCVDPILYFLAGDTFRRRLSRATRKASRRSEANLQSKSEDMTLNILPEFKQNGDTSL

[5] = target: T2, P2Y purinoceptor 11 (Homo sapiens); assay: Percent inhibition of agonist-induced calcium mobilization at P2Y purinoceptor 11 recombinantly expressed in human 1321N1 astrocytoma cells at 100 uM dose
[6] = target: T1, P2Y purinoceptor 11; assay: Inhibitory concentration against P2Y purinoceptor 11 expressed in 1321N1 astrocytoma cells; n=7; type: cell-based; summary of the method: as §1
[7] = target: T1, P2Y purinoceptor 11; assay: Inhibitory concentration against P2Y purinoceptor 11 expressed in 1321N1 astrocytoma cells; n=4; type: cell-based; summary of the method: as §1
[8] = target: T1, P2Y purinoceptor 11; assay: Inhibitory concentration against P2Y purinoceptor 11 expressed in 1321N1 astrocytoma cells; n=6; type: cell-based; summary of the method: as §1

SMILES | Ki [1] [nM] | Rel potency [2] | inhibition [3] [%] | inhibition [4] [%] | inhibition [5] [%] | Ki [6] [nM] | Ki [7] [nM] | Ki [8] [nM]
CC(C)c1ccc(C(=O)Nc2ccc(S(=O)(=O)O)c3cc(S(=O)(=O)O)cc(S(=O)(=O)O)c23)cc1NC(=O)c1cccc(NC(=O)Nc2cccc(C(=O)Nc3cc(C(=O)Nc4ccc(S(=O)(=O)O)c5cc(S(=O)(=O)O)cc(S(=O)(=O)O)c45)ccc3C(C)C)c2)c1 | 447 | 10 | 31.1 | 45 | 83.1 | – | – | –
O=C(Nc1cccc(C(=O)Nc2cc(C(=O)Nc3ccc(S(=O)(=O)O)c4cc(S(=O)(=O)O)cc(S(=O)(=O)O)c34)ccc2-c2ccccc2)c1)Nc1cccc(C(=O)Nc2cc(C(=O)Nc3ccc(S(=O)(=O)O)c4cc(S(=O)(=O)O)cc(S(=O)(=O)O)c34)ccc2-c2ccccc2)c1 | 302 | 15 | 73.2 | 75.1 | 79.9 | – | – | –
O=C(Nc1cccc(C(=O)Nc2ccc(S(=O)(=O)O)c3cc(S(=O)(=O)O)cc(S(=O)(=O)O)c23)c1)Nc1cccc(C(=O)Nc2ccc(S(=O)(=O)O)c3cc(S(=O)(=O)O)cc(S(=O)(=O)O)c23)c1 | – | – | 24 | 19.7 | 54.2 | – | – | –
COc1ccc(C(=O)Nc2ccc(S(=O)(=O)O)c3cc(S(=O)(=O)O)cc(S(=O)(=O)O)c23)cc1NC(=O)c1cccc(NC(=O)Nc2cccc(C(=O)Nc3cc(C(=O)Nc4ccc(S(=O)(=O)O)c5cc(S(=O)(=O)O)cc(S(=O)(=O)O)c45)ccc3OC)c2)c1 | – | 59 | 44.9 | 23.2 | 92.2 | 75.9 | – | –
O=C(Nc1cc(C(=O)Nc2ccc(S(=O)(=O)O)c3cc(S(=O)(=O)O)cc(S(=O)(=O)O)c23)ccc1-c1ccccc1)Nc1cc(C(=O)Nc2ccc(S(=O)(=O)O)c3cc(S(=O)(=O)O)cc(S(=O)(=O)O)c23)ccc1-c1ccccc1 | – | – | 0 | 34.2 | 35.9 | – | – | –
O=C(Nc1cccc(C(=O)Nc2cc(C(=O)Nc3ccc(S(=O)(=O)O)c4cc(S(=O)(=O)O)cc(S(=O)(=O)O)c34)ccc2Cl)c1)Nc1cccc(C(=O)Nc2cc(C(=O)Nc3ccc(S(=O)(=O)O)c4cc(S(=O)(=O)O)cc(S(=O)(=O)O)c34)ccc2Cl)c1 | – | 42 | 55.2 | 40.6 | 93 | 107 | – | –
CCc1ccc(C(=O)Nc2ccc(S(=O)(=O)O)c3cc(S(=O)(=O)O)cc(S(=O)(=O)O)c23)cc1NC(=O)c1cccc(NC(=O)Nc2cccc(C(=O)Nc3cc(C(=O)Nc4ccc(S(=O)(=O)O)c5cc(S(=O)(=O)O)cc(S(=O)(=O)O)c45)ccc3CC)c2)c1 | 1000 | 4.5 | 48.8 | 48.7 | 84.9 | – | – | –
COCc1ccc(C(=O)Nc2ccc(S(=O)(=O)O)c3cc(S(=O)(=O)O)cc(S(=O)(=O)O)c23)cc1NC(=O)c1cccc(NC(=O)Nc2cccc(C(=O)Nc3cc(C(=O)Nc4ccc(S(=O)(=O)O)c5cc(S(=O)(=O)O)cc(S(=O)(=O)O)c45)ccc3COC)c2)c1 | – | 1.9 | 44.3 | 47.5 | 71.6 | – | 2400 | –
Cc1ccc(C(=O)Nc2ccc(S(=O)(=O)O)c3cc(S(=O)(=O)O)cc(S(=O)(=O)O)c23)cc1NC(=O)c1cccc(NC(=O)Nc2cccc(C(=O)Nc3cc(C(=O)Nc4ccc(S(=O)(=O)O)c5cc(S(=O)(=O)O)cc(S(=O)(=O)O)c45)ccc3C)c2)c1 [SURAMIN] | – | 15 | 50.5 | 54.5 | 93.7 | – | – | 302

Second part, the molecule after the results:

Ki [1] [nM] | Rel potency [2] | inhibition [3] [%] | inhibition [4] [%] | inhibition [5] [%] | Ki [6] [nM] | Ki [7] [nM] | Ki [8] [nM] | SMILES
– | – | 0 | 60 | 64.7 | – | – | – | O=C(Nc1cc(C(=O)Nc2ccc(S(=O)(=O)O)c3cc(S(=O)(=O)O)cc(S(=O)(=O)O)c23)ccc1F)Nc1cc(C(=O)Nc2ccc(S(=O)(=O)O)c3cc(S(=O)(=O)O)cc(S(=O)(=O)O)c23)ccc1F
– | – | 0 | 57.8 | 59 | – | – | – | O=C(Nc1cc(C(=O)Nc2ccc(S(=O)(=O)O)c3cc(S(=O)(=O)O)cc(S(=O)(=O)O)c23)ccc1Cl)Nc1cc(C(=O)Nc2ccc(S(=O)(=O)O)c3cc(S(=O)(=O)O)cc(S(=O)(=O)O)c23)ccc1Cl
– | – | 14.2 | 28.7 | 23.2 | – | – | – | CC(C)c1ccc(C(=O)Nc2ccc(S(=O)(=O)O)c3cc(S(=O)(=O)O)cc(S(=O)(=O)O)c23)cc1NC(=O)Nc1cc(C(=O)Nc2ccc(S(=O)(=O)O)c3cc(S(=O)(=O)O)cc(S(=O)(=O)O)c23)ccc1C(C)C
– | – | 13 | 31.7 | 23.8 | – | – | – | COCc1ccc(C(=O)Nc2ccc(S(=O)(=O)O)c3cc(S(=O)(=O)O)cc(S(=O)(=O)O)c23)cc1NC(=O)Nc1cc(C(=O)Nc2ccc(S(=O)(=O)O)c3cc(S(=O)(=O)O)cc(S(=O)(=O)O)c23)ccc1COC
7590 | 0.6 | 28.4 | 0 | 86.6 | – | – | – | Cc1ccc(C(=O)Nc2ccc(S(=O)(=O)O)c3cc(S(=O)(=O)O)cc(S(=O)(=O)O)c23)cc1NC(=O)Nc1cc(C(=O)Nc2ccc(S(=O)(=O)O)c3cc(S(=O)(=O)O)cc(S(=O)(=O)O)c23)ccc1C
– | – | 20.8 | 38.4 | 39.9 | – | – | – | CCc1ccc(C(=O)Nc2ccc(S(=O)(=O)O)c3cc(S(=O)(=O)O)cc(S(=O)(=O)O)c23)cc1NC(=O)Nc1cc(C(=O)Nc2ccc(S(=O)(=O)O)c3cc(S(=O)(=O)O)cc(S(=O)(=O)O)c23)ccc1CC
– | – | 53.6 | 40 | 11.2 | – | – | – | COc1ccc(C(=O)Nc2ccc(S(=O)(=O)O)c3cc(S(=O)(=O)O)cc(S(=O)(=O)O)c23)cc1NC(=O)Nc1cc(C(=O)Nc2ccc(S(=O)(=O)O)c3cc(S(=O)(=O)O)cc(S(=O)(=O)O)c23)ccc1OC
